A selection: hits, their analogues and other compounds. The true share with any hit is near 2%.
CHRM1 agonist – human M1 muscarinic receptor agonists, primary screen, Fluo-8 calcium fluorescence, CHO-K1 cells, HTS; Muscarinic acetylcholine receptor M1 (Homo sapiens), P11229; CHO-K1 hM1, agonist mode; 0% DMSO, 100% acetylcholine EC100; activation, % at 3 µM; hit rate 0.33% among 360,000;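 active means activation above the run's mean compound activation plus 3 SD, cut at about 16% in these data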;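 further: peak over basal fluorescence ratio within a 140 s kinetic read after compound addition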
CHRM1 PAM – human M1 muscarinic receptor positive allosteric modulators, primary screen, CHO-K1 cells, Fluo-8 calcium fluorescence, 1536-well; Muscarinic acetylcholine receptor M1 (Homo sapiens), P11229; AID 588819, 2011; CHO-K1 hM1, ACh EC20; 0% = ACh EC20, 100% = maximal ACh; activation, % at 3 µM; hit rate 0.088% among 360,000; in the data active means activation above about 19%, passing the limit was not always enough
M1 antag – human M1 muscarinic receptor antagonists, primary screen, CHO-K1 cells, Fluo-8 calcium fluorescence, 1536-well; CHO-K1 hM1, ACh EC80 antagonist; hit rate 1.3% among 360,000; Muscarinic acetylcholine receptor M1 (Homo sapiens), P11229; inhibition, % at 3 µM;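 active means percent inhibition above its own plate's cutoff, namely the mean of that plate's compound wells plus 3 SD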;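 further: peak over basal fluorescence ratio during 140 s after agonist addition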
CHRM5 agonist – human M5 muscarinic receptor agonists, primary screen, CHO-K1 cells, Fluo-8 calcium fluorescence | Muscarinic acetylcholine receptor M5 (Homo sapiens), P08912 | CHO-K1 hM5 cells; 0% DMSO wells, 100% maximal acetylcholine response | activation, % at 3 µM | hit rate 0.19% among 360,000 | AID 624037, 2012;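 active means activation above the run's mean over test compounds plus 3 SD, cut at about 23% in these data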;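 further: signal is peak over basal fluorescence ratio across the kinetic read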
Target sequence (P08912 whole entry, looked up): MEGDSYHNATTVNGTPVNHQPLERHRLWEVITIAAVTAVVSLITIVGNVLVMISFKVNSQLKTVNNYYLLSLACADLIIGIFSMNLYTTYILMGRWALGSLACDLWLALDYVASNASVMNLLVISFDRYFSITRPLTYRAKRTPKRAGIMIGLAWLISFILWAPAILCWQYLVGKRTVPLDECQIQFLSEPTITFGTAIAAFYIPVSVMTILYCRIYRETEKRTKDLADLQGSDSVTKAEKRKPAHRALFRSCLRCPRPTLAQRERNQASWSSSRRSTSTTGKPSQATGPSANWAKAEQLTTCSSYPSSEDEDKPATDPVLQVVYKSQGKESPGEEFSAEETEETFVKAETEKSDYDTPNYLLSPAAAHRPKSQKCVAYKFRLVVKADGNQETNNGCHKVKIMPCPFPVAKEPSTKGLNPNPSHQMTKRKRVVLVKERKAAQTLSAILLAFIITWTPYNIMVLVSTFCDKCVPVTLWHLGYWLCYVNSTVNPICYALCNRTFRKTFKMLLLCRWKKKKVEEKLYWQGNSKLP
M5 antag – human M5 muscarinic receptor antagonists, primary screen, CHO cells, Fluo-8 calcium fluorescence | CHO-hM5 cells, ACh EC80 | inhibition, % at 3 µM | hit rate 0.59% among 360,000 | AID 624040, 2012;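 active means inhibition above a per-plate cutoff, the mean of that plate's test compounds plus 3 SD, cut at about 27% in these data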
CHRM5 PAM – human M5 muscarinic receptor positive allosteric modulators, primary screen, CHO-K1 cells, Fluo-8 calcium fluorescence. activation, % at 3 µM. Muscarinic acetylcholine receptor M5 (Homo sapiens), P08912. hit rate 0.3% among 360,000. CHO-K1 hM5, ACh EC20 PAM; 0% = ACh EC20, 100% = ACh EC100;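 active means activation above the run cutoff, the mean activation of all test compounds plus 3 SD, cut at about 18% in these data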
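Assay system: CHO-K1 hM5 cells / Incubation: Fluo-8 loading 80 min at 37 °C plus 30 min room temperature / Technique: Fluo-8 calcium dye fluorescence, kinetic read / Repeats: single replicate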
A number is an active result; i = inactive; nt = not tested or not shown.

SMILES | CHRM1 agonist | CHRM1 PAM | M1 antag | CHRM5 agonist | M5 antag | CHRM5 PAM
NNC(=O)C(=O)/C=C1\NC2(CCCC2)Cc2ccccc21 | i | i | i | i | i | i
N#Cc1ccccc1OCC(=O)OCC(=O)N1CCCC1 | i | i | i | i | i | i
CC(NC(=O)C12CC3CC(C1)CC(n1cncn1)(C3)C2)C12CC3CC(CC(C3)C1)C2 (centres undefined) | i | i | i | i | i | i
c1ccc2scnc2c1 | i | i | i | i | i | i
Cc1cc(C(=O)CSc2nc3ccccc3[nH]2)c(C)n1Cc1ccco1 | i | i | 40 | i | 27 | i
CCCCN(C(=O)COc1ccc(F)cc1)c1c(N)n(CC(C)C)c(=O)[nH]c1=O | i | i | i | i | i | i
CC(=O)c1ccc(S(=O)(=O)NCCC(=O)NC2CCN(Cc3ccccc3)CC2)cc1 | i | i | i | i | i | 19
CCOC1=C2CN(S(=O)(=O)c3ccc(C)cc3)C(c3ccc(C)cc3)CC2N(S(=O)(=O)c2ccc(C)cc2)C(c2ccccc2)C1 (centres undefined) | nt | nt | nt | i | i | i
O=S(=O)(NCCCN1CCOCC1)c1ccc2c(c1)OCCO2 | i | i | i | i | i | 22
COc1cccc(COC(=O)CSCC(=O)Nc2ccc(C)cc2)c1OC | i | i | i | i | i | i
OC(CNCCNc1ncccc1C(F)(F)F)Cn1ccc2ccccc21 (centres undefined) | 19.6 | i | i | i | i | i
CCN1/C(=C/C(C)=C/c2sc3ccccc3[n+]2CC)Sc2ccccc21 | i | i | 47.6 | i | 42.5 | i
O=C(NCC1CCN(Cc2ccc(F)cc2)CC1)C1CCCN(c2ncnc3c2nc2n3CCCCC2)C1 (centres undefined) | i | i | 70 | i | i | i
O=C(CCN1CCc2ccccc2C1)Nc1ccccc1 | i | i | i | i | i | 35
CCCCNC(=S)Nc1ccccc1Cc1ccccc1 | i | i | i | i | i | 22.9
COC(=O)c1ccc2nc(-c3ccc(C#N)cc3)c(Cc3cccc(Cl)c3)n2c1 | nt | nt | nt | i | i | i
CCN1CCN(c2ccc(NC(=O)c3ccc4c(c3)OCO4)cc2)CC1 | i | i | i | i | i | i
CCN(CC)c1ccc(/C=C/C(=O)c2ccc(Br)cc2)cc1 | 171.0 | i | 79.0 | 112.8 | 66.6 | i
O=C(O)CCC(=O)NNc1ncnc2ccccc12 | i | i | i | i | i | i
COc1cc(/C=C/CN2CCC(C(=O)NC(c3ccc(F)cc3)c3ccc4ccccc4n3)CC2)ccc1OC(C)=O (centres undefined) | i | i | i | i | i | i
Cc1nn(C)c(C)c1N1C(=O)c2cccc3c(N)ccc(c23)C1=O | 90 | i | 35 | 38 | 28 | i
C/C(=N\OCC(=O)N/N=C/c1ccc(C)cc1O)c1cccs1 | i | i | i | i | i | 33
CC1(C)CC(Cc2cccc(C(F)(F)F)c2)N(C(=O)OC(C)(C)C)C1 (centres undefined) | i | i | i | i | i | i
COc1ccc(CCNc2nc(-c3cccnc3)nc3ccccc23)cc1OC | i | i | 24.6 | i | 39.4 | i
CCN(CC)S(=O)(=O)c1cc(NC(=O)C2CCN(c3ncnc4sc(C)c(C)c34)CC2)ccc1Cl | i | i | 36 | i | i | i
SMILES | CHRM1 agonist | CHRM1 PAM | M1 antag | CHRM5 agonist | M5 antag | CHRM5 PAM
O=c1c2cc(F)ccc2sn1-c1ccccc1 | i | i | i | 24 | i | i
Cc1cc(C)nc(SCCCNCc2ccc(Br)cc2)n1 | 27 | i | i | i | i | i
O=C(NCCO)OC1CC2CC1[C@H]1CCCCN1C2=O (some centres undefined) | nt | nt | nt | i | i | i
CCCC(=O)N(Cc1cc2cc(OC)ccc2[nH]c1=O)c1ccccc1OC | i | i | i | i | i | i
CCC(=O)c1ccc(OCC(=O)Nc2cccc(S(=O)(=O)N(C)c3ccccc3)c2)cc1 | i | i | 56 | i | 34 | i
CCOC(=O)CSc1ccc(C(=O)NCCCN2CCOCC2)cc1[N+](=O)[O-] | i | i | 65 | i | i | i
CN1CCN(c2ccc(S(=O)(=O)N3CCCCC3)cn2)CC1 | i | i | i | i | i | i
NC(=O)[C@@H]1CCOc2c(I)cc([N+](=O)[O-])cc2C(=O)N[C@@H](CO)C(=O)NCC(=O)N1 | i | i | i | i | i | 21
COc1cc(C(=O)Nc2ccc3c(c2)N(C(=O)CCN(C)C)c2ccccc2CC3)cc(OC)c1OC | i | i | 27 | i | i | i
CNS(=O)(=O)c1ccc(CNC[C@H]2O[C@@H](n3ccc(N)nc3=O)[C@H](O)[C@@H]2O)cc1 | i | i | i | i | i | i
O=C1CC(=O)N(C2CCCCC2)C(=O)N1c1ccccc1S(=O)(=O)Oc1ccccc1 | i | i | i | i | i | i
Cc1noc(NS(=O)(=O)c2ccc(NC(=O)c3ccc(N4C(=O)c5ccccc5C4=O)cc3)cc2)c1C | i | i | i | i | i | 19
CC(C)(C)S(=O)N1Cc2cc(C(=O)N3CCc4ccccc4C3)nc(-c3cccc(-c4ccncc4)c3)c2[C@H]1CCO (some centres undefined) | i | i | i | i | i | i
CCN(CC)C(=O)CSc1nc2ccccc2c(=O)n1OC(C)C | i | i | i | i | i | 23.5
Cc1sc2ncnc(N3CCC(C(=O)N(C)CC(=O)Nc4ccccc4Cl)CC3)c2c1C | i | i | i | i | i | i
COc1c(C)cc(C(O)c2ncc(-c3ccccc3C(F)(F)F)[nH]2)cc1C (centres undefined) | i | i | i | i | i | i
Cc1ccc(CNc2ncnc3cc(Cl)ccc23)cc1 | i | i | i | i | 35 | i
C/C(=N\NC(=O)c1cc2ccccc2cc1O)c1ccccn1 | i | 29 | i | i | i | i
O=c1[nH]cnc2c1C(c1ccccc1[N+](=O)[O-])c1c(nc[nH]c1=O)O2 | i | i | i | i | i | 21
O=C1C(Cl)=C(Nc2ccc3cn[nH]c3c2)C(=O)c2ccccc21 | i | i | i | i | 28.5 | i
CCOC(=O)N1CCC(N2CCCC(C(=O)c3cccc(OC(C)C)c3)C2)CC1 (centres undefined) | i | i | i | i | i | i
CC(C)OCCCNc1ncnc2c1[nH]c1ccccc12 | i | i | 39 | i | 30 | i
O=C(Nc1cc(C(F)(F)F)ccc1F)C1Cc2c(-c3ccccc3Oc3ccccc3)ccnc2O1 (centres undefined) | i | i | i | i | i | i
Cc1sc2ncnc(N3CCCCC3)c2c1C | i | i | i | i | i | i
